{
  "source": "ChEMBL document CHEMBL1128184",
  "about": "“Topoisomerase II-mediated DNA cleavage by adocia- and xestoquinones from the Philippine sponge Xestospongia sp” (J Med Chem, 1995)",
  "key": {"[1]": {"target": "DNA topoisomerase II (Homo sapiens) (UniProt P11388+Q02880)", "test": "In vitro inhibition of partially purified human ovarian carcinoma topoisomerase II of kDNA decatenation", "type": "protein assay", "in_short": "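Decatenation of kinetoplast DNA (0.2 μg) by one unit of partially purified human ovarian carcinoma topoisomerase II in 50 mM Tris-HCl pH 8.0, 120 mM KCl, 10 mM MgCl2, 1 mM ATP, 0.5 mM DTT, 30 μg/mL BSA. Compound added in DMSO. Stopped with sarkosyl stop buffer, 1% agarose/ethidium gel, UV visualization. Value is the concentration apparently inhibiting 90% of monomer-length kDNA production.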"}, "[2]": {"tested_on": "HCT-116", "test": "Cytotoxicity against HCT116 cells.", "type": "functional, cell-based", "conditions": "Homo sapiens", "in_short": "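HCT 116 human colon tumour cells in McCoy's medium with 10% FBS, seeded at 40 000 cells/well and allowed 4 h to attach. Drug added in DMSO (0.5%), 3 days continuous exposure, four replicate wells per dose. MTT (5 mg/mL in PBS) added for 4 h, formazan dissolved in acidic 2-propanol, A540 read against DMSO controls for percent growth inhibition.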"}, "[3]": {"target": "T1, DNA topoisomerase 2 (Drosophila melanogaster) (UniProt P15348)", "T1 sequence (whole entry)": "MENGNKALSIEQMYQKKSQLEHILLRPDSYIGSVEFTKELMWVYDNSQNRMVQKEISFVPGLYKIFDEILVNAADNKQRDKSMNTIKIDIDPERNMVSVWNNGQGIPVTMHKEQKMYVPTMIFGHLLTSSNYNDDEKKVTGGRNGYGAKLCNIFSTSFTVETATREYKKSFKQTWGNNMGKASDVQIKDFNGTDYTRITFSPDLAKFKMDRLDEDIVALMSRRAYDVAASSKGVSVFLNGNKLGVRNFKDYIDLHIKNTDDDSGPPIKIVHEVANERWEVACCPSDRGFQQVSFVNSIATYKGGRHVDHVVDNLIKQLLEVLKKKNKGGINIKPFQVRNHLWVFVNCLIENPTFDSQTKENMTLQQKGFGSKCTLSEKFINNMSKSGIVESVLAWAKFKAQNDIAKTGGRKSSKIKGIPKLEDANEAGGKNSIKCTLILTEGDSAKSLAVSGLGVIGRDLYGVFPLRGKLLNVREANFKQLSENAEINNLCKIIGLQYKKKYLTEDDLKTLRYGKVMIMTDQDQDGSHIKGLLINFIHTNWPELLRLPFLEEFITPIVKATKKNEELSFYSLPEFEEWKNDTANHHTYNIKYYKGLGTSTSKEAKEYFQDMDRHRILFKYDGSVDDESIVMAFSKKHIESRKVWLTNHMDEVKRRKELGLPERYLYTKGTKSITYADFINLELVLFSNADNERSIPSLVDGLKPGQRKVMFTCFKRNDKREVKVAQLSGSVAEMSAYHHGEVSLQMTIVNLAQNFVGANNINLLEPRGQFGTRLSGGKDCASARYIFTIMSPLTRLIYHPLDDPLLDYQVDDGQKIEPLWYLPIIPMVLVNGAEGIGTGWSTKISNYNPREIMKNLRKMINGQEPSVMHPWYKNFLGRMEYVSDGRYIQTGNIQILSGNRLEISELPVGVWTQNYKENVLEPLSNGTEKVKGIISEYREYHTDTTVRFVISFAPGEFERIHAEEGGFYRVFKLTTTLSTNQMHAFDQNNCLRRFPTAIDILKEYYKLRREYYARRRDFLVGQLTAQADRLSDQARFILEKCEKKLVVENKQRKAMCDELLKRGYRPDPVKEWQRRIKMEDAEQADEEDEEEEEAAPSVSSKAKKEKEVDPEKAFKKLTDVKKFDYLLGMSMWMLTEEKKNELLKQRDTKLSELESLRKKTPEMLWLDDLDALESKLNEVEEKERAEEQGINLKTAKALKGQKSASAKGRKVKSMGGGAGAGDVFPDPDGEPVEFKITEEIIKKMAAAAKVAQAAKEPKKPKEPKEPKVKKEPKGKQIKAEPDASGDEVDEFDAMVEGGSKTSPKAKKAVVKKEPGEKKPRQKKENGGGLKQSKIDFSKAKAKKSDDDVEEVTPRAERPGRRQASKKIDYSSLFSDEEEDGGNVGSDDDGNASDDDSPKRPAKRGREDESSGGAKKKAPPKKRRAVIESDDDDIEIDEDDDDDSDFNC", "test": "Inhibition of commercially obtained pure Drosophila Topoisomerase II in catalytic DNA unwinding.", "in_short": "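Relaxation assay with supercoiled pBR322 (0.5 μg) and pure Drosophila topoisomerase II at 3 units per reaction. Buffer: 50 mM Tris-HCl pH 8.0, 120 mM KCl, 10 mM MgCl2, 1 mM ATP, 0.5 mM DTT, 30 μg/mL BSA. Drug added in DMSO.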"}, "[4]": {"tested_on": "XRS6", "test": "Cytotoxicity against CHO cell line xrs6", "type": "functional, cell-based", "conditions": "Cricetulus griseus", "in_short": "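MTT assay on DNA double-strand-break repair-deficient CHO xrs-6 cells grown in αMEM with serum, seeded at 60 000 cells/well and allowed to attach 4 h. Drug added from DMSO stock, final DMSO 1% or less, four replicate wells per dose. Exposure 18 h, then drug-free medium. Absorbance at 540 nm, compared against DMSO-only wells to give percent growth inhibition.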"}, "[5]": {"test": "Ratio of BR1 IC50 to xrs-6 IC50", "type": "functional", "in_short": "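MTT assay run in parallel on repair-competent CHO BR1 (40 000 cells/well) and repair-deficient xrs-6 (60 000 cells/well), both in αMEM with serum. 4 h attachment, then 18 h drug exposure from DMSO (final 1% or less), then drug-free medium. Four wells per dose, A540 against DMSO controls. The ratio is the BR1 IC50 divided by the xrs-6 IC50.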"}},
  "data": [
    {"smiles": "C[C@@]12CCCc3coc(c31)C(=O)c1cc3c(cc12)C(=O)C1=C(NCCS1(=O)=O)C3=O", "note": "[ADOCIAQUINONE B]", "values": [
      {"measurement": "IC90", "setting": "[1]", "value": "< 11", "unit": "µM"},
      {"measurement": "IC50", "setting": "[2]", "value": 21, "unit": "µM"},
      {"measurement": "IC90", "setting": "[3]", "value": 78, "unit": "µM"},
      {"measurement": "IC50", "setting": "[4]", "value": 23, "unit": "µM"},
      {"measurement": "Ratio", "setting": "[5]", "value": 3}
    ]},
    {"smiles": "C[C@@]12CCCc3coc(c31)C(=O)c1cc3c(cc12)C(=O)C=C(NCCS(=O)(=O)O)C3=O", "values": [
      {"measurement": "IC50", "setting": "[2]", "value": "> 143", "unit": "µM"},
      {"measurement": "IC50", "setting": "[4]", "value": "> 287", "unit": "µM"}
    ]},
    {"smiles": "COC1=CC(=O)c2cc3c(cc2C1=O)[C@]1(C)CCCc2coc(c21)C3=O", "values": [
      {"measurement": "IC50", "setting": "[2]", "value": 28, "unit": "µM"},
      {"measurement": "IC50", "setting": "[4]", "value": 4.3, "unit": "µM"},
      {"measurement": "Ratio", "setting": "[5]", "value": 3}
    ]},
    {"smiles": "COc1cc([C@@H]2c3cc4c(cc3[C@@H](O[C@@H]3O[C@@H]5CO[C@@H](C)O[C@H]5[C@H](O)[C@H]3O)[C@H]3COC(=O)[C@H]23)OCO4)cc(OC)c1O", "note": "[ETOPOSIDE]", "values": [
      {"measurement": "IC90", "setting": "[3]", "value": 85, "unit": "µM"},
      {"measurement": "IC50", "setting": "[4]", "value": 0.14, "unit": "µM"},
      {"measurement": "Ratio", "setting": "[5]", "value": 7}
    ]},
    {"smiles": "COc1cc(NS(C)(=O)=O)ccc1Nc1c2ccccc2nc2ccccc12", "note": "[AMSACRINE]", "values": [
      {"measurement": "IC50", "setting": "[4]", "value": 0.24, "unit": "µM"},
      {"measurement": "Ratio", "setting": "[5]", "value": 4}
    ]},
    {"smiles": "COC1=CC(=O)c2cc3c(cc2C1=O)C(=O)c1occ2c1[C@@]3(C)CCC2", "values": [
      {"measurement": "IC50", "setting": "[2]", "value": 28, "unit": "µM"},
      {"measurement": "IC50", "setting": "[4]", "value": 4.3, "unit": "µM"},
      {"measurement": "Ratio", "setting": "[5]", "value": 3}
    ]},
    {"smiles": "C[C@@]12CCCc3coc(c31)C(=O)c1cc3c(cc12)C(=O)/C(=N/CCS(=O)(=O)O)C=C3O", "values": [
      {"measurement": "IC50", "setting": "[2]", "value": "> 143", "unit": "µM"},
      {"measurement": "IC50", "setting": "[4]", "value": "> 287", "unit": "µM"}
    ]},
    {"smiles": "O=C1c2c(O)ccc(O)c2C(=O)c2c(NCCNCCO)ccc(NCCNCCO)c21", "note": "[MITOXANTRONE]", "values": [
      {"measurement": "IC90", "setting": "[3]", "value": 56, "unit": "µM"},
      {"measurement": "IC50", "setting": "[4]", "value": 0.001, "unit": "µM"}
    ]},
    {"smiles": "C[C@@]12CCCc3coc(c31)C(=O)c1cc3c(cc12)C(=O)C(Cl)=C(O)C3=O", "values": [
      {"measurement": "IC50", "setting": "[2]", "value": 33, "unit": "µM"},
      {"measurement": "IC50", "setting": "[4]", "value": 27, "unit": "µM"},
      {"measurement": "Ratio", "setting": "[5]", "value": 4.5}
    ]},
    {"smiles": "C[C@@]12CCCc3coc(c31)C(=O)c1cc3c(cc12)C(=O)C1=NCCS(=O)(=O)C1=C3O", "note": "[ADOCIAQUINONE A]", "values": [
      {"measurement": "IC50", "setting": "[2]", "value": 24, "unit": "µM"},
      {"measurement": "IC50", "setting": "[4]", "value": 78, "unit": "µM"},
      {"measurement": "Ratio", "setting": "[5]", "value": 3}
    ]},
    {"smiles": "C[C@@]12CCCc3coc(c31)C(=O)c1cc3c(cc12)C(=O)C(=O)C(Cl)=C3O", "values": [
      {"measurement": "IC50", "setting": "[2]", "value": 33, "unit": "µM"},
      {"measurement": "IC50", "setting": "[4]", "value": 27, "unit": "µM"},
      {"measurement": "Ratio", "setting": "[5]", "value": 4.5}
    ]}
  ]
}
